Measurements: ChEMBL document CHEMBL4382276, “New in Vitro Assay Measuring Direct Interaction of Nonsense Suppressors with the Eukaryotic Protein Synthesis Machinery” (ACS Med Chem Lett, 2018)
Active and inactive are the calls of the source. No cut-off for these calls is given here.

Key:
[1] = at cricket paralysis virus-internal ribosome entry site codon UGG assessed as from FKVRQ-tRNAGln at EC50 to 2 times EC50 measured after 20 mins in presence of Typ-tRNA, Leu-tRNA and [35S]-Met-tRNA by co-sedimentation assay
[2] = system: Cricket paralysis virus; assay: Induction of read through activity at cricket paralysis virus-internal ribosome entry site premature termination codon UGA assessed as ratio of plateau octapeptide to FKVRQ-tRNAGln measured after 20 mins in presence of Typ-tRNA, Leu-tRNA and [35S]-Met-tRNA by co-sedimentation assay
[3] = Induction of read through activity at cricket paralysis virus-internal ribosome entry site premature termination codon UGA assessed as increase in octapeptide formation from FKVRQ-tRNAGln measured after 20 mins in presence of Typ-tRNA, Leu-tRNA and [35S]-Met-tRNA by co-sedimentation assay
[4] = Induction of read through activity at cricket paralysis virus-internal ribosome entry site codon UGA assessed as increase in octapeptide formation from FKVRQ-tRNAGln at 30 to 600 uM measured after 20 mins in presence of Typ-tRNA, Leu-tRNA and [35S]-Met-tRNA by co-sedimentation assay
[5] = system: Cricket paralysis virus; assay: (§1) Induction of read through activity at cricket paralysis virus-internal ribosome entry site premature termination codon UGA assessed as rate constant for octapeptide formation from FKVRQ-tRNAGln at 500 uM preincubated for 30 secs in presence of Typ-tRNA followed by Leu-tRNA and [35S]-Met-tRNA addition by co-sedimentation assay
Procedure, shortened: (§2)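 Time course with the same components: POST5 complex 0.02 μM, aminoacyl-tRNAs 0.08 μM each, eEF1A, eEF2, eRF1 0.010 μM, eRF3 0.020 μM, Buffer 4, 37 °C. Aliquots taken from 30 s to 20 min and MES-quenched. Octapeptide measured by ribosome cosedimentation or by base release and thin layer electrophoresis. Rate constants derived from the time courses.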

[6] = system: Cricket paralysis virus; assay: as §1, with “site” for “site premature termination”, “UGG” for “UGA”
Procedure, shortened: as §2

[7] = Induction of [35S]Met-tRNA (unknown origin) precipitable particle formation at 30 uM measured after 20 mins
[8] = Induction of 80S ribosome-internal ribosome entry site (unknown origin) precipitable particle formation at 30 uM measured after 20 mins
[9] = system: Cricket paralysis virus; assay: Induction of read through activity at cricket paralysis virus-internal ribosome entry site premature termination codon UGA assessed as eEF2-induced 80S-Stop-IRES-PRE6 formation from 80S-Stop-IRES-POST5 at 1 to 10 uM by FRET assay
[10] = system: Cricket paralysis virus; assay: as §1, with “site” for “site premature termination”, “UGG” for “UGA”, “5” for “500”
Procedure, shortened: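 POST5 complex (0.02 μM) mixed with Trp-tRNATrp, Leu-tRNALeu and [35S]-Met-tRNAMet (0.08 μM each), eEF1A (0.08 μM), eEF2 (1.0 μM), eRF1 (0.010 μM) and eRF3 (0.020 μM), with or without NonSup. Incubation at 37 °C in Tris-HCl pH 7.5 buffer for 30 s to 20 min. Quench with 0.5 M MES pH 6.0 at 0 °C, ultracentrifuge through 1.1 M sucrose, and count ribosome-cosedimenting [35S] octapeptidyl-tRNA.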

[11] = Induction of read through activity at cricket paralysis virus-internal ribosome entry site codon UGG assessed as eEF2-induced 80S-Trp-IRES-PRE6 formation from 80S-Trp-IRES-POST5 by FRET assay
[12] = system: Cricket paralysis virus; assay: Inhibition of read through activity at cricket paralysis virus-internal ribosome entry site premature termination codon UGA assessed as decrease in octapeptide formation from FKVRQ-tRNAGln at 600 uM measured after 20 mins in presence of Typ-tRNA, Leu-tRNA and [35S]-Met-tRNA by co-sedimentation assay
[13] = Inhibition of read through activity at cricket paralysis virus-internal ribosome entry site codon UGG assessed as decrease in octapeptide formation from FKVRQ-tRNAGln at 600 uM measured after 20 mins in presence of Typ-tRNA, Leu-tRNA and [35S]-Met-tRNA by co-sedimentation assay

Compound: NCCC[C@H](N)CC(=O)NCCC[C@H](N)CC(=O)NCCC[C@H](N)CC(=O)NCCC[C@H](N)CC(=O)N[C@@H]1[C@H](O)[C@@H](OC(N)=O)[C@@H](CO)O[C@H]1NC1=N[C@@H]2C(=O)NC[C@@H](O)[C@H]2N1
- Activity [1]: Not Active
- Ratio [2]: 0.1 to 0.3
- EC50 [3]: 0.4 to 4 µM

Compound: CCOCCCNC(=O)N1CCN(Cc2ccc3c(c2)OCO3)CC1
- Activity [4]: Not Active

Compound: O=C(O)c1cccc(-c2noc(-c3ccccc3F)n2)c1 [ATALUREN]
- Activity [1]: Not Active
- Ratio [2]: 0.1 to 0.16
- K [5]: 0.14 min⁻¹
- EC50 [3]: 170 to 350 µM
- K [6]: 1 to 1.6 min⁻¹

Compound: COc1cccc(-n2c(SCC(=O)Nc3ccc(F)cc3)nnc2-c2ccccn2)c1
- Activity [1]: Not Active
- Ratio [2]: 0.1 to 0.16
- EC50 [3]: 170 to 350 µM

Compound: CN(CC(=O)O)NC(=O)C[C@H](N)C[C@@H](O)CN [NEGAMYCIN]
- Activity [1]: Not Active
- Ratio [2]: 0.1 to 0.3

Compound: CN[C@@H]1[C@@H](O)[C@@H](O[C@@H]2[C@@H](O)[C@H](O[C@H]3O[C@H](CO)[C@@H](O)[C@H](O)[C@H]3N)[C@@H](N)C[C@H]2N)OC[C@]1(C)O
- Activity [1]: Not Active
- Ratio [2]: 0.1 to 0.3
- EC50 [3]: 0.4 to 4 µM

Compound: NCCC[C@H](N)CC(=O)NCCC[C@H](N)CC(=O)NCCC[C@H](N)CC(=O)NCCC[C@H](N)CC(=O)NCCC[C@H](N)CC(=O)N[C@@H]1[C@H](O)[C@@H](OC(N)=O)[C@@H](CO)O[C@H]1NC1=N[C@@H]2C(=O)NC[C@@H](O)[C@H]2N1
- Activity [1]: Not Active
- Ratio [2]: 0.1 to 0.3
- EC50 [3]: 0.4 to 4 µM

Compound: COc1cccc2c1C(=O)c1c(O)c3c(c(O)c1C2=O)C[C@@](O)(C(=O)CO)C[C@@H]3O[C@H]1C[C@H](N)[C@H](O)[C@H](C)O1 [DOXORUBICIN]
- Activity [1]: Not Active
- Ratio [2]: 0.1 to 0.3
- Activity [7]: Active
- Activity [8]: Active

Compound: CC[C@H]1OC(=O)[C@H](C)[C@@H](O[C@H]2C[C@@](C)(OC)[C@@H](O)[C@H](C)O2)[C@H](C)[C@@H](O[C@@H]2O[C@H](C)C[C@H](N(C)C)[C@H]2O)[C@](C)(O)C[C@@H](C)CN(C)[C@H](C)[C@@H](O)[C@]1(C)O [AZITHROMYCIN]
- Activity [4]: Not Active

Compound: C[C@H](N)[C@H]1O[C@@H](O[C@@H]2[C@@H](O)[C@H](N)C[C@H](N)[C@H]2O[C@H]2O[C@H]([C@@H](C)O)[C@@H](O)[C@H](O)[C@H]2N)[C@H](O)[C@@H]1O
- Activity [1]: Not Active
- Ratio [2]: 0.1 to 0.3
- EC50 [3]: 0.4 to 4 µM

Compound: C[C@@H](O)[C@H]1O[C@H](O[C@H]2[C@H](O[C@@H]3O[C@H](CN)[C@@H](O)[C@H]3O)[C@@H](O)[C@H](NC(=O)[C@@H](O)CCN)C[C@@H]2N)[C@H](N)[C@@H](O)[C@@H]1O
- Activity [1]: Not Active
- Ratio [2]: 0.1 to 0.3
- EC50 [3]: 0.4 to 4 µM

Compound: NCCC[C@H](N)CC(=O)NCCC[C@H](N)CC(=O)NCCC[C@H](N)CC(=O)NCCC[C@H](N)CC(=O)NCCC[C@H](N)CC(=O)NCCC[C@H](N)CC(=O)N[C@@H]1[C@H](O)[C@@H](OC(N)=O)[C@@H](CO)O[C@H]1NC1=N[C@@H]2C(=O)NC[C@@H](O)[C@H]2N1
- Activity [1]: Not Active
- Ratio [2]: 0.1 to 0.3
- EC50 [3]: 0.4 to 4 µM

Compound: CN[C@@H]1[C@@H](O)[C@@H](O[C@@H]2[C@@H](O)[C@H](O[C@H]3O[C@H]([C@H](C)O)[C@@H](O)[C@H](O)[C@H]3N)[C@@H](N)C[C@H]2N)OC[C@]1(C)O
- Activity [9]: Active
- K [10]: 1 to 1.6 min⁻¹
- Activity [1]: Not Active
- Ratio [2]: 0.1 to 0.3
- Activity [11]: Not Active
- EC50 [3]: 0.98 µM

Compound: N=C1NC(=O)/C(=C/c2ccc(-c3ccccc3[N+](=O)[O-])o2)S1
- Activity [1]: Not Active
- Ratio [2]: 0.1 to 0.16
- EC50 [3]: 170 to 350 µM

Compound: NCCC[C@H](N)CC(=O)NCCC[C@H](N)CC(=O)N[C@@H]1[C@H](O)[C@@H](OC(N)=O)[C@@H](CO)O[C@H]1NC1=N[C@@H]2C(=O)NC[C@@H](O)[C@H]2N1 [STREPTOTHRICIN E]
- Activity [1]: Not Active
- Ratio [2]: 0.1 to 0.3
- EC50 [3]: 0.4 to 4 µM

Compound: CN[C@@H]1[C@@H](O)[C@@H](O[C@@H]2[C@@H](O)[C@H](O[C@H]3O[C@H](CN)[C@@H](O)[C@H](O)[C@H]3O)[C@@H](N)C[C@H]2N)OC[C@]1(C)O [BETAMICIN]
- Activity [1]: Not Active
- Ratio [2]: 0.1 to 0.3
- EC50 [3]: 0.4 to 4 µM

Compound: C/C=C(\C)C(=O)O[C@H]1[C@H](OC(C)=O)[C@]2(CO)[C@H](O)C[C@@H]3C(=CC[C@H]4[C@H]3CC[C@@H]3[C@@H]4CC[C@H](O[C@@H]4O[C@H](C(=O)O)[C@@H](O[C@@H]5O[C@H](CO)[C@@H](O)[C@H](O)[C@H]5O)[C@H](O)[C@H]4O[C@@H]4O[C@H](CO)[C@@H](O)[C@H](O)[C@H]4O)[C@]3(C)CO)[C@@H]2CC1(C)C
- inhibition [12]: Active
- Activity [4]: Not Active
- inhibition (INH) [13]: Active

Compound: CC[C@H]1OC(=O)C[C@@H](O)[C@H](C)[C@@H](O[C@@H]2O[C@H](C)[C@@H](O[C@H]3C[C@@](C)(O)[C@@H](O)[C@H](C)O3)[C@H](N(C)C)[C@H]2O)[C@@H](CC=O)C[C@@H](C)C(=O)/C=C/C(C)=C/[C@@H]1CO[C@@H]1O[C@H](C)[C@@H](O)[C@@H](OC)[C@H]1OC [TYLOSIN]
- Activity [4]: Not Active

Compound: NCCC[C@H](N)CC(=O)NCCC[C@H](N)CC(=O)NCCC[C@H](N)CC(=O)N[C@@H]1[C@H](O)[C@@H](OC(N)=O)[C@@H](CO)O[C@H]1NC1=N[C@@H]2C(=O)NC[C@@H](O)[C@H]2N1
- Activity [1]: Not Active
- Ratio [2]: 0.1 to 0.3
- EC50 [3]: 0.4 to 4 µM

Compound: NCCC[C@H](N)CC(=O)N[C@@H]1[C@H](O)[C@@H](OC(N)=O)[C@@H](CO)O[C@H]1NC1=N[C@@H]2C(=O)NC[C@@H](O)[C@H]2N1
- Activity [1]: Not Active
- Ratio [2]: 0.1 to 0.3
- EC50 [3]: 0.4 to 4 µM

Compound: NCCC[C@H](N)CC(=O)NCCC[C@H](N)CC(=O)NCCC[C@H](N)CC(=O)NCCC[C@H](N)CC(=O)NCCC[C@H](N)CC(=O)NCCC[C@H](N)CC(=O)NCCC[C@H](N)CC(=O)N[C@@H]1[C@H](O)[C@@H](OC(N)=O)[C@@H](CO)O[C@H]1NC1=N[C@@H]2C(=O)NC[C@@H](O)[C@H]2N1
- Activity [1]: Not Active
- Ratio [2]: 0.1 to 0.3
- EC50 [3]: 0.4 to 4 µM
